An excerpt weighted towards active compounds, which were near 3% of everything screened.
5-HT1A blocker: human 5-HT1a receptor antagonists, primary screen, cell-based, CHO, Ga15 NFAT-bla reporter. 5-hydroxytryptamine receptor 1A (Homo sapiens), P08908. CHO 5-HT1a Ga15 NFAT-bla reporter, antagonist mode. inhibition, % at 10 µM. actives 0.68% (n = 62,000). AID 612, 2007;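 active = inhibition above the mean of all tested compounds plus 3 SD, cut at about 43% in these data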;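 also: receptor stimulated by 5-CT agonist at 100 nM near EC80; beta-lactamase reporter measured by ratiometric fluorescence of a cleavable substrate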
S1P3 ag: human S1P3 receptor agonists, primary screen, cell-based, primary and confirmation, NFAT-BLA reporter; actives 0.1% (n = 60,000); Sphingosine 1-phosphate receptor 3 (Homo sapiens), Q99500; S1P3 NFAT-BLA reporter cells, agonism, FRET ratio; relative to 1 µM S1P, basal subtracted; AID 373, 2006; activation, % at 4.5 µM;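 active = activation above the screen-wide mean plus 3 SD, cut at about 4.5% in these data, passing the limit was not always enough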
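Benchmarks: high control 1 µM S1P / System: stable CHO line with human S1P3, Gα16, NFAT-BLA reporter / Dosing: single compound concentration, 4.5 µM final / Timing: 4 h compound at 37 °C, 2 h substrate at RT / Measured by: FRET β-lactamase substrate fluorescence, excitation 405 nm, 460/535 nm emission ratio, background-subtracted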
S1P1 ag pot: S1P1 agonists and agonism potentiators, primary screen, cell-based, primary and confirmation screens, CRE-bla reporter | activation, % at 9.5 µM | actives 0.57% (n = 56,000) | S1P1 CRE-bla cells, forskolin, beta-lactamase FRET, potentiator mode; S1P1 agonist co-added at EC20, 2 nM; 100% = saturating reference agonist, 0% = basal | AID 449, 2006 | Sphingosine 1-phosphate receptor 1 (Homo sapiens), P21453;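 active = activation above a cutoff set at the mean activation of all tested compounds plus 3 SD, cut at about 54% in these data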;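 also: forskolin at 4 µM as EC80 and the EC20 agonist is SEW2871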
5HT1a ag: human 5-HT1a receptor agonists, primary screen, cell-based, CHO, Ga15 NFAT-bla reporter. 5-hydroxytryptamine receptor 1A (Homo sapiens), P08908. CHO 5-HT1a Ga15 NFAT-bla reporter, FRET ratio; 0% basal, 100% maximal reference agonist. activation, % at 10 µM. actives 0.56% (n = 65,000). AID 567, 2006;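 active = activation above the screen-wide mean activation plus 3 SD, cut at about 19% in these data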
HTR1E agonist: 5-HT1E receptor agonists, primary screen, cell-based, HTS | AID 574, 2007 | actives 0.69% (n = 65,000) | 5-hydroxytryptamine receptor 1E (Homo sapiens), P28566 | CHO 5-HT1E Ga15 NFAT-bla reporter, FRET; 0% DMSO wells, 100% control agonist wells | activation, % at 6 µM;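 active = activation above a set limit, the screen-wide mean activation plus 3 SD, cut at about 8.5% in these data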
Target sequence (P28566 whole entry, looked up): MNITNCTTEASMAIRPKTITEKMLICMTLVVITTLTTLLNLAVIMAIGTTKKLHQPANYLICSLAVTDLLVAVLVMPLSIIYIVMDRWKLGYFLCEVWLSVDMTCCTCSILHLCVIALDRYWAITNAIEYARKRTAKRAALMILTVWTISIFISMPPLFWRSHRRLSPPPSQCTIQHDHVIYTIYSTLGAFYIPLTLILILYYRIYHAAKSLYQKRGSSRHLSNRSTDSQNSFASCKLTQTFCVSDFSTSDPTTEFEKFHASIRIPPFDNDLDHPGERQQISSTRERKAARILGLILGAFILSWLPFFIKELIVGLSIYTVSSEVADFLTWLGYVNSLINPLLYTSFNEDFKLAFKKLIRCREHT
HTR1E antagonist: 5-HT1E receptor antagonists, primary screen, cell-based, HTS; 5-hydroxytryptamine receptor 1E (Homo sapiens), P28566; actives 0.99% (n = 65,000); inhibition, % at 6 µM; CHO 5-HT1E Ga15 NFAT-bla reporter, FRET, antagonist;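 active = inhibition above a set limit, the mean inhibition across every tested compound plus 3 SD, cut at about 29% in these data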;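 also: signal is the 460 over 535 nm emission ratio of beta-lactamase substrate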
Hits are given with their value.

How did Cc1cc(C)nc(N2CCCC(C(=O)Nc3cc(F)ccc3C)C2)n1 (configuration not stated) do in these assays?
5-HT1A blocker: inactive; S1P3 ag: inactive; S1P1 ag pot: inactive; 5HT1a ag: inactive; HTR1E agonist: inactive; HTR1E antagonist: inactive

How did CN(C)S(=O)(=O)c1ccc(S(=O)(=O)N(Cc2ccco2)Cc2ccccc2Cl)cc1 do in these assays?
5-HT1A blocker: inactive; S1P3 ag: inactive; S1P1 ag pot: inactive; 5HT1a ag: inactive; HTR1E agonist: inactive; HTR1E antagonist: 32

Results for O=S(=O)(c1ccc(S(=O)(=O)N(Cc2ccco2)Cc2ccccc2Cl)cc1)N1CCCC1 ?
5-HT1A blocker: inactive; S1P3 ag: inactive; S1P1 ag pot: inactive; 5HT1a ag: inactive; HTR1E agonist: inactive; HTR1E antagonist: inactive

How did Cc1cc(S(=O)(=O)NCc2cccnc2)ccc1-n1cnnn1 do in these assays?
5-HT1A blocker: inactive; S1P3 ag: inactive; S1P1 ag pot: inactive; 5HT1a ag: inactive; HTR1E agonist: inactive; HTR1E antagonist: inactive

Results for c1ccc2c(c1)oc1c(N3CCN(Cc4ccc5c(c4)OCO5)CC3)ncnc12 ?
5-HT1A blocker: inactive; S1P3 ag: inactive; S1P1 ag pot: 92; 5HT1a ag: 63; HTR1E agonist: inactive; HTR1E antagonist: inactive

How did Nc1nonc1C(=O)NCCNCc1cc(Br)ccc1OCc1ccc(F)cc1 do in these assays?
5-HT1A blocker: 49; S1P3 ag: inactive; S1P1 ag pot: 93; 5HT1a ag: inactive; HTR1E agonist: inactive; HTR1E antagonist: inactive

What do the screens show for `COc1ccccc1N1CCN(CC(O)COc2ccc3c(C)cc(=O)oc3c2)CC1` (configuration not stated)?
5-HT1A blocker: 88; 5HT1a ag: inactive; HTR1E agonist: inactive; HTR1E antagonist: inactive

What do the screens show for `O=C(c1ccccc1OCc1ccccc1Br)N1CCN(c2ncccn2)CC1`?
5-HT1A blocker: inactive; S1P3 ag: inactive; S1P1 ag pot: inactive; 5HT1a ag: inactive; HTR1E agonist: inactive; HTR1E antagonist: inactive

Results for O=C1CCCc2sc3c(c2N1)CCCCC3 ?
5-HT1A blocker: inactive; S1P3 ag: inactive; S1P1 ag pot: inactive; 5HT1a ag: inactive; HTR1E agonist: 11; HTR1E antagonist: inactive

Results for Cc1cc(C)c(-c2cc(NC(=O)CSc3nncn3C)n(-c3ccccc3)n2)cc1C ?
5-HT1A blocker: inactive; S1P3 ag: inactive; S1P1 ag pot: inactive; 5HT1a ag: inactive; HTR1E agonist: inactive; HTR1E antagonist: inactive

Results for Cn1cc(C(=O)NCCN2CCN(c3cccc(Cl)c3)CC2)c2c3ccccc3n(C)c2c1=O ?
5-HT1A blocker: inactive; S1P3 ag: inactive; S1P1 ag pot: inactive; 5HT1a ag: inactive; HTR1E agonist: inactive; HTR1E antagonist: inactive

How did Cc1nc2sccn2c1-c1nc(C2CC2)c(C(=O)c2ccc3c(c2)NC(=O)CO3)s1 do in these assays?
5-HT1A blocker: inactive; S1P3 ag: inactive; S1P1 ag pot: inactive; 5HT1a ag: inactive; HTR1E agonist: inactive; HTR1E antagonist: inactive

How did COc1ccc(OCC(O)Cn2c(=N)n(Cc3ccccc3)c3ccccc32)cc1 (configuration not stated) do in these assays?
5-HT1A blocker: 48; S1P3 ag: inactive; S1P1 ag pot: inactive; 5HT1a ag: inactive; HTR1E agonist: inactive; HTR1E antagonist: inactive

How did CCOC(=O)c1[nH]c(C)c(C(=O)Nc2cc(Cl)ccc2C)c1C do in these assays?
5-HT1A blocker: inactive; S1P3 ag: inactive; S1P1 ag pot: inactive; 5HT1a ag: inactive; HTR1E agonist: inactive; HTR1E antagonist: 44

How did Cc1cc(C)n(-c2ccc(C(=O)NC3=NCCS3)cc2)n1 do in these assays?
5-HT1A blocker: inactive; S1P3 ag: inactive; S1P1 ag pot: inactive; 5HT1a ag: inactive; HTR1E agonist: inactive; HTR1E antagonist: inactive

Results for Cc1cc(/C=N/n2cnnc2)c(C)n1-c1cc(Cl)ccc1Cl ?
5-HT1A blocker: 52; S1P3 ag: inactive; S1P1 ag pot: inactive; 5HT1a ag: inactive; HTR1E agonist: inactive; HTR1E antagonist: 40

What do the screens show for `CCSc1nc2cc(C(=O)OC)ccc2c(=O)n1CC`?
5-HT1A blocker: inactive; S1P3 ag: inactive; 5HT1a ag: inactive; HTR1E agonist: inactive; HTR1E antagonist: inactive

How did CCc1nnc(NC(=O)CSc2nnc(-c3ccccc3NC(=O)c3ccccc3)o2)s1 do in these assays?
5-HT1A blocker: inactive; S1P3 ag: inactive; S1P1 ag pot: inactive; 5HT1a ag: inactive; HTR1E agonist: inactive; HTR1E antagonist: inactive

Results for Cn1c(=O)c2nc(Cl)n(Cc3ccc(Cl)cc3Cl)c2n(C)c1=O ?
5-HT1A blocker: inactive; S1P3 ag: inactive; S1P1 ag pot: inactive; 5HT1a ag: inactive; HTR1E agonist: inactive; HTR1E antagonist: inactive

Results for Cc1cc(=O)oc2cc(OCC(=O)N3CCCC(C)C3)ccc12 (configuration not stated) ?
5-HT1A blocker: inactive; S1P3 ag: inactive; S1P1 ag pot: inactive; 5HT1a ag: inactive; HTR1E agonist: inactive; HTR1E antagonist: inactive

What do the screens show for `O=C(O)C1CCCCC1C(=O)N1CC=C(c2ccccc2)CC1` (configuration not stated)?
5-HT1A blocker: inactive; S1P3 ag: inactive; S1P1 ag pot: inactive; 5HT1a ag: inactive; HTR1E agonist: 21.5; HTR1E antagonist: inactive

What do the screens show for `CCCCN(C)CCCNC(=O)Cn1c(=O)sc2ccccc21`?
5-HT1A blocker: inactive; 5HT1a ag: inactive; HTR1E agonist: 70; HTR1E antagonist: inactive

What do the screens show for `CCOC(=O)c1nn(-c2ccccc2)c(C#N)c1NC(=O)c1nn(CC)cc1Br`?
5-HT1A blocker: inactive; S1P3 ag: inactive; S1P1 ag pot: inactive; 5HT1a ag: inactive; HTR1E agonist: inactive; HTR1E antagonist: 54.4

How did COc1cccc(Cn2nnc(C(=O)NCc3ccc(F)cc3)c2N)c1 do in these assays?
5-HT1A blocker: inactive; S1P3 ag: inactive; S1P1 ag pot: inactive; 5HT1a ag: inactive; HTR1E agonist: inactive; HTR1E antagonist: 32.1

What do the screens show for `Cc1cc(=O)oc2cc(OCC(=O)N3c4ccccc4CC3C)ccc12` (configuration not stated)?
5-HT1A blocker: inactive; S1P3 ag: inactive; S1P1 ag pot: inactive; 5HT1a ag: inactive; HTR1E agonist: inactive; HTR1E antagonist: 33

Results for N#CC1=C2C=CC=CN2CC1=O ?
5-HT1A blocker: inactive; 5HT1a ag: inactive; HTR1E agonist: inactive; HTR1E antagonist: inactive
